Test results reported in ChEMBL document CHEMBL4673226, “Development of 5-Aminopyrazole-4-carboxamide-based Bumped-Kinase Inhibitors for Cryptosporidiosis Therapy” (J Med Chem, 2019).
pIC50: −log10 of the molar value. Values after ≈ are worked out from the molar mass of the structure shown. Active and inactive are the calls of the source. No cut-off for these calls is given here.

Key:
[1] = Toxicity in mouse assessed as induction of distress at 100 to 400 mg/kg, po; assay type: organism-based; details: in vivo, dose 100-400 mg/kg
[2] = Toxicity in mouse assessed as induction of organ abnormalities at 100 to 200 mg/kg, po QD for 7 days by histological analysis; assay type: organism-based; details: in vivo, 168 h, dose 100-200 mg/kg, time 7 day
[3] = Toxicity in mouse assessed as effect on CBC parameters by measuring lymphocytes counts at 100 mg/kg, po QD for 7 days by histological analysis (reference value: 4060 +/- 1266 ABS/uL); assay type: organism-based; details: in vivo, 168 h, time 7 day
[4] = Toxicity in mouse assessed as effect on CBC parameters by measuring lymphocytes counts at 200 mg/kg, po QD for 7 days by histological analysis (reference value: 4060 +/- 1266 ABS/uL); assay type: organism-based; details: in vivo, 168 h, time 7 day
[5] = Toxicity in human CRL-8155 cells; assay type: cell-based
[6] = Toxicity in mouse at 100 to 400 mg/kg, po; assay type: organism-based; details: in vivo, dose 100-400 mg/kg
HepG2 = assay: Toxicity in human HepG2 cells; assay type: cell-based
[7] = Toxicity in mouse assessed as effect on CBC parameters by measuring white blood cell counts at 100 mg/kg, po QD for 7 days by histological analysis (reference value: […] +/- […] 10^3/uL); assay type: organism-based; details: in vivo, 168 h, time 7 day
[8] = Toxicity in mouse at 100 to 200 mg/kg, po QD for 7 days; assay type: organism-based; details: in vivo, 168 h, dose 100-200 mg/kg, time 7 day
[9] = Toxicity in mouse assessed as effect on CBC parameters by measuring white blood cell counts at 200 mg/kg, po QD for 7 days by histological analysis (reference value: […] +/- […] 10^3/uL); assay type: organism-based; details: in vivo, 168 h, time 7 day
[10] = Protein binding in mouse plasma by dialysis method
Cryptosporidium parvum [11] = assay: Antimicrobial activity against nano-luciferase-expressing Cryptosporidium parvum infected in IFN-gamma KO B6.129S7-Ifngtm1Ts/J mouse assessed as log reduction of infection at 60 mg/kg, po BID for 5 days beginning on day 6 post infection relative untreated control; assay type: functional; details: time 5 day
[12] = AUC in mouse at 25 mg/kg, po; assay type: ADME, organism-based; design: dose 25 mg/kg; details: in vivo
Cryptosporidium parvum [13] = assay: Antimicrobial activity against nano-luciferase-expressing Cryptosporidium parvum infected in IFN-gamma KO B6.129S7-Ifngtm1Ts/J mouse assessed as log reduction of infection at 60 mg/kg, po QD for 5 days beginning on day 6 post infection relative untreated control; details: time 5.0 day
Cryptosporidium parvum [14] = assay: Antimicrobial activity against nano-luciferase-expressing Cryptosporidium parvum infected in IFN-gamma KO B6.129S7-Ifngtm1Ts/J mouse assessed as log reduction of infection at 30 mg/kg, po BID for 5 days beginning on day 6 post infection relative untreated control; assay type: functional, organism-based; details: time 5.0 day
[15] = Toxicity in mouse assessed as effect on serum chemistry parameters at 150 to 300 mg/kg, po QD for 7 days; assay type: organism-based; details: in vivo, 168 h, dose 150-300 mg/kg, time 7 day
[16] = Toxicity in mouse assessed as induction of distress at 150 to 600 mg/kg, po; assay type: organism-based; details: in vivo, dose 150-600 mg/kg
Method in brief: (§1)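 Escalating single oral doses were given to mice until toxicity signs appeared. Regimens were 100, 150, 200 and 250 mg/kg, and 150, 200, 300, 400 and 600 mg/kg. Escalation was limited by solubility in the dosing solution.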

Cryptosporidium parvum [17] = assay: Antimicrobial activity against nano-luciferase-expressing Cryptosporidium parvum infected in IFN-gamma KO B6.129S7-Ifngtm1Ts/J mouse assessed as log reduction of infection at 120 mg/kg, po QD for 5 days beginning on day 6 post infection relative untreated control; assay type: functional, organism-based; details: time 5.0 day
Cryptosporidium parvum [18] = assay: Antimicrobial activity against nano-luciferase-expressing Cryptosporidium parvum infected in IFN-gamma KO B6.129S7-Ifngtm1Ts/J mouse assessed as log reduction of infection at 15 mg/kg, po BID for 5 days beginning on day 6 post infection relative untreated control; assay type: functional, organism-based; details: time 5.0 day
[19] = Clearance in mouse at 25 mg/kg, po; assay type: ADME, organism-based; details: in vivo
[20] = Protein binding in human plasma by dialysis method
Cryptosporidium parvum [21] = assay: Antimicrobial activity against nano-luciferase-expressing Cryptosporidium parvum infected in IFN-gamma KO B6.129S7-Ifngtm1Ts/J mouse assessed as log reduction of infection at 5 mg/kg, po BID for 5 days beginning on day 6 post infection relative untreated control; assay type: functional, organism-based; details: time 5.0 day
[22] = biological target: Proto-oncogene tyrosine-protein kinase Src (Homo sapiens, UniProt P12931); assay: Inhibition of SRC (unknown origin); assay type: ADME
[23] = Toxicity in mouse at 150 to 300 mg/kg, po QD for 7 days; assay type: organism-based; details: in vivo, 168 h, dose 150-300 mg/kg, time 7 day
[24] = Inhibition of Cryptosporidium parvum CDPK1 assessed as reduction in ATP consumption using BioSyntide-2 substrate incubated for 90 mins by luciferase reporter gene assay
[25] = Toxicity in mouse assessed as effect on CBC parameters at 150 to 300 mg/kg, po QD for 7 days; assay type: organism-based; details: in vivo, 168 h, dose 150-300 mg/kg, time 7 day
[26] = Toxicity in mouse assessed as effect on organ parameters at 150 to 300 mg/kg, po QD for 7 days by histological analysis; assay type: organism-based; details: in vivo, 168 h, dose 150-300 mg/kg, time 7 day
[27] = Toxicity in mouse at 150 to 600 mg/kg, po; assay type: organism-based; details: in vivo, dose 150-600 mg/kg; method in brief: as §1
[28] = mouse, in vivo, po, 30 mg/kg, 168 h
[29] = Cardiotoxicity in rat; assay type: toxicity
[30] = Toxicity in mouse assessed as effect on serum chemistry parameters at 100 to 250 mg/kg, po QD for 7 days; assay type: organism-based; details: in vivo, 168 h, dose 100-250 mg/kg, time 7 day
[31] = Toxicity in mouse assessed as effect on organ parameters at 100 to 250 mg/kg, po QD for 7 days by histological analysis; assay type: organism-based; details: in vivo, 168 h, dose 100-250 mg/kg, time 7 day
[32] = Toxicity in mouse assessed as induction of distress at 100 to 250 mg/kg, po; assay type: organism-based; details: in vivo, dose 100-250 mg/kg; method in brief: as §1
Cryptosporidium parvum [33] = assay: Antimicrobial activity against nano-luciferase-expressing Cryptosporidium parvum infected in IFN-gamma KO B6.129S7-Ifngtm1Ts/J mouse assessed as log reduction of infection at 30 mg/kg, po QD for 5 days beginning on day 6 post infection relative untreated control; assay type: functional, organism-based; details: time 5.0 day
Cryptosporidium parvum [34] = assay: Antimicrobial activity against nano-luciferase-expressing Cryptosporidium parvum infected in IFN-gamma KO B6.129S7-Ifngtm1Ts/J mouse assessed as log reduction of infection at 60 mg/kg, po QD for 5 days beginning on day 6 post infection relative untreated control; details: time 5 day
[35] = Toxicity in mouse assessed as induction of lack of grooming at 250 mg/kg, po QD for 7 days; assay type: organism-based; details: in vivo, 168 h, time 7 day
[36] = Drug level in mouse fecus at 25 mg/kg, po; details: read-out: Drug uptake, in vivo
[37] = AUC in mouse at 10 mg/kg, po; assay type: ADME, organism-based; design: dose 10 mg/kg; details: in vivo
[38] = Solubility in pH 2.0 solution; details: buffer
[39] = Plasma concentration in mouse at 100 mg/kg, po QD for 7 days measured after 72 hrs by LC-MS/MS analysis; assay type: ADME, organism-based; details: time 7 day
Method in brief: (§2)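 Multiple-dose oral tolerability study in mice at 100 or 250 mg/kg over 7 days. Plasma was taken 2 h after dose 2, before dose 3, 2 h after dose 5, and 24, 48 and 72 h after dose 7. Drug was quantified by LC-MS/MS. Blood and organs were collected after the final dose.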

[40] = Toxicity in mouse assessed as effect on CBC parameters at 100 to 250 mg/kg, po QD for 7 days; assay type: organism-based; details: in vivo, 168 h, dose 100-250 mg/kg, time 7 day
[41] = Plasma concentration in mouse at 250 mg/kg, po QD for 3 days measured on pre dose by LC-MS/MS analysis
[42] = Plasma concentration in mouse at 250 mg/kg, po QD for 7 days measured after 48 hrs by LC-MS/MS analysis
[43] = Toxicity in mouse at 100 to 250 mg/kg, po; assay type: organism-based; details: in vivo, dose 100-250 mg/kg; method in brief: as §1
[44] = Toxicity in mouse at 100 mg/kg, po QD for 7 days; assay type: organism-based; details: in vivo, 168 h, time 7 day
[45] = mouse, in vivo, po, 30 mg/kg, 96 h
[46] = Plasma concentration in mouse at 100 mg/kg, po QD for 2 days measured after 2 hrs by LC-MS/MS analysis; assay type: ADME, organism-based; details: time 2 day; method in brief: as §2
[47] = Plasma concentration in mouse at 100 mg/kg, po QD for 7 days measured after 24 hrs by LC-MS/MS analysis; assay type: ADME, organism-based; details: time 7 day; method in brief: as §2
[48] = Plasma concentration in mouse at 100 mg/kg, po QD for 3 days measured on pre dose by LC-MS/MS analysis
[49] = Plasma concentration in mouse at 250 mg/kg, po QD for 7 days measured after 72 hrs by LC-MS/MS analysis
[50] = Plasma concentration in mouse at 250 mg/kg, po QD for 5 days measured after 2 hrs by LC-MS/MS analysis
[51] = Plasma concentration in mouse at 250 mg/kg, po QD for 2 days measured after 2 hrs by LC-MS/MS analysis
[52] = Plasma concentration in mouse at 100 mg/kg, po QD for 7 days measured after 48 hrs by LC-MS/MS analysis; assay type: ADME, organism-based; details: time 7 day; method in brief: as §2
[53] = Plasma concentration in mouse at 100 mg/kg, po QD for 5 days measured after 2 hrs by LC-MS/MS analysis; assay type: ADME, organism-based; details: time 5 day; method in brief: as §2
[54] = Toxicity in mouse assessed as induction of lethargy at 250 mg/kg, po QD for 7 days; assay type: organism-based; details: in vivo, 168 h, time 7 day
Cryptosporidium parvum [55] = assay: Antimicrobial activity against nano-luciferase-expressing Cryptosporidium parvum infected in IFN-gamma KO B6.129S7-Ifngtm1Ts/J mouse assessed as log reduction of infection at 15 mg/kg, po QD for 5 days beginning on day 6 post infection relative untreated control; assay type: functional, organism-based; details: time 5.0 day
[56] = Clearance in mouse at 10 mg/kg, po; assay type: ADME, organism-based; details: in vivo
[57] = Solubility in pH 6.5 solution; details: buffer
[58] = Plasma concentration in mouse at 250 mg/kg, po QD for 7 days measured after 24 hrs by LC-MS/MS analysis

Chain of Proto-oncogene tyrosine-protein kinase Src (P12931 2-536 limits assumed): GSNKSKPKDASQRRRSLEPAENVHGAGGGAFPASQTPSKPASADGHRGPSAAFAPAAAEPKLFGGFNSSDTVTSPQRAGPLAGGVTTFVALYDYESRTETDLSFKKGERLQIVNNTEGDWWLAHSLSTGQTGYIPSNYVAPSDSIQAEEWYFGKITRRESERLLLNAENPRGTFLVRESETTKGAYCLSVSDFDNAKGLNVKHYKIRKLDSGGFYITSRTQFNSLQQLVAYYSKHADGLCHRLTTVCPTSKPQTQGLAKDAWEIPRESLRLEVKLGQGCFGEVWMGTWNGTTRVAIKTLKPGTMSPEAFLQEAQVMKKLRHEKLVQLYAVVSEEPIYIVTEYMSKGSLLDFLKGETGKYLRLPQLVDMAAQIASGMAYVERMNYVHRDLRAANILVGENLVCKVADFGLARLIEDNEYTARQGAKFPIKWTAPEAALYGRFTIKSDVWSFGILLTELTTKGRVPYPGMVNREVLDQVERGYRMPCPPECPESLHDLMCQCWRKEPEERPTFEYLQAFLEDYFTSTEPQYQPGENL

CC(C)(CO)Cn1nc(-c2ccc3cc(OC4CC4)ccc3c2)c(C(N)=O)c1N
Activity [1]: Non-Toxic
Activity [2]: Non-Toxic
Activity [3]: 1194 abs/uL
Activity [4]: 1301 abs/uL
Activity [5]: Non-Toxic
Activity [6]: Non-Toxic
Activity (HepG2): Non-Toxic
Activity [7]: 1.5 10^3 /uL
Activity [8]: Non-Toxic
Activity [9]: 1.5 10^3 /uL

CCOc1ccc2cc(-c3nn(C(C)(C)CCO)c(N)c3C(N)=O)ccc2c1
PPB [10]: 94%
log reduction (Cryptosporidium parvum [11]): 3.37
AUC [12]: 144.5 µmol·min/L
Activity (Cryptosporidium parvum [13]): inactive
Activity (Cryptosporidium parvum [14]): Active
Activity [5]: Non-Toxic
Activity [15]: Non-Toxic
Activity [16]: Non-Toxic
Activity (Cryptosporidium parvum [17]): Active
Activity (Cryptosporidium parvum [18]): inactive
CL/F [19]: 11.1 mL/min
Activity (HepG2): Non-Toxic
PPB [20]: 99%
Activity (Cryptosporidium parvum [21]): inactive
pIC50 [22]: < 5.00
Activity [23]: Non-Toxic
pIC50 [24]: 8.60
Activity [25]: Non-Toxic
Activity [26]: Non-Toxic
Activity [27]: Non-Toxic
Cmax [28]: 0.51 µM

CCOc1ccc2cc(-c3nn(C(C)(C)C)c(N)c3C(N)=O)cnc2c1
Activity [29]: Toxic

CC(C)(C)n1nc(-c2ccc3cc(OC4CC4)ccc3c2)c(C(N)=O)c1N
Activity [30]: Non-Toxic
Activity [31]: Non-Toxic
Activity [32]: Non-Toxic
PPB [10]: 95%
Activity (Cryptosporidium parvum [33]): Active
FC (Cryptosporidium parvum [34]): 3.52
Activity [35]: Toxic
concentration [36]: 0.42 µM
AUC [37]: 9098 µmol·min/L
solubility [38]: 83 µM (≈ 30.2 µg/mL)
concentration at 168 h [39]: 0.3 µM
Activity [5]: Non-Toxic
Activity [40]: Non-Toxic
concentration at 72 h [41]: 36.1 µM
concentration at 168 h [42]: 2.3 µM
Activity [43]: Non-Toxic
Activity [44]: Non-Toxic
Cmax [45]: 28.8 µM
concentration at 48 h [46]: 36.6 µM
concentration at 168 h [47]: 26.4 µM
concentration at 72 h [48]: 19.9 µM
concentration at 168 h [49]: 0.7 µM
Activity (HepG2): Non-Toxic
PPB [20]: 82%
concentration at 120 h [50]: 72.2 µM
concentration at 48 h [51]: 40.1 µM
pIC50 [22]: < 5.00
concentration at 168 h [52]: 4.8 µM
pIC50 [24]: 8.37
concentration at 120 h [53]: 49.2 µM
Activity [54]: Toxic
Activity (Cryptosporidium parvum [55]): inactive
CL/F [56]: 0.5 mL/min
solubility [57]: 65 µM (≈ 23.7 µg/mL)
concentration at 168 h [58]: 24.6 µM
